Assays:
Mus musculus [1] = experiment: Antinociceptive activity by measuring effective dose after 10 mg/kg of nor-BNI administered subcutaneously 10 min before agonist administered in mouse; type: functional; details: sc, route subcutaneous
Procedure, shortened: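 Male albino Swiss mice (20-25 g) given compound sc in saline with 0.5% CMC (0.1-10 mg/kg) 30 min before testing. nor-BNI 10 mg/kg sc given 10 min before agonist. Acetylcholine-induced abdominal constrictions were counted for 5 min after ip acetylcholine. ED50 is the dose that halves constrictions relative to vehicle.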

Mus musculus [2] = experiment: Effective dose after 10 mg/kg of nor-BNI administered subcutaneously 10 min before agonist administered in mouse rotarod test; type: functional; details: sc, route subcutaneous
Procedure, shortened: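 Male albino Swiss mice received nor-BNI 10 mg/kg sc 10 min before agonist (sc, saline/0.5% CMC). 30 min after agonist, mice were placed on an accelerating rotarod with three trials; failure in any trial counted as impaired. ED50 is […].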

[3] = target: Kappa-type opioid receptor (Cavia porcellus, UniProt P41144); experiment: Displacement of [3H]-U-69,593 from Opioid receptor kappa 1 in guinea pig cerebellar.
Mu-type opioid receptor [4] = target: T1, Mu-type opioid receptor (Rattus norvegicus, UniProt P33535); experiment: Displacement of [3H]diprenorphine from opioid receptor mu 1 on crude membrane fractions obtained from whole rat brain (minus cerebellum); type: tissue-based
Procedure, shortened: (§1)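 Rat whole-brain (minus cerebellum) crude membranes, 1 mg protein/tube, in 50 mM Tris-HCl pH 7.4 with aprotinin, leupeptin and bacitracin. […] U50,488 and DADLE (300 nM each) saturate κ and δ sites; 1 µM DAMGO defines nonspecific binding. Compounds tested at 10^-11 to 10^-5 M. Ki values are the mean of three experiments in duplicate.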

[5] = target: T2, Delta-type opioid receptor (Rattus norvegicus, UniProt P33533); experiment: Displacement of [3H]diprenorphine opioid receptor delta 1 on crude membrane fractions obtained from the whole rat brain (minus cerebellum); type: tissue-based
Procedure, shortened: as §1, with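 “DAMGO” for “DADLE”, “µ” for “δ”, “DPDPE” for “DAMGO”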

Mu-type opioid receptor [6] = target: T1, Mu-type opioid receptor; experiment: Tested for binding affinity by [3H]diprenorphine displacement for Opioid receptor mu 1 was carried on crude membrane fractions obtained from the whole rat brain minus cerebellum..; type: tissue-based; procedure, shortened: as §1
[7] = target: T2, Delta-type opioid receptor; experiment: Tested for binding affinity by [3H]diprenorphine displacement for Opioid receptor delta 1 are carried on crude membrane fractions obtained from the whole rat brain minus cerebellum.; type: tissue-based
Procedure, shortened: as §1, with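 “DAMGO” for “DADLE”, “µ” for “δ”, “DPDPE” for “DAMGO”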

[8] = target: Opioid receptors; delta & kappa (Homo sapiens) (UniProt P41145+P41143); experiment: (§2) Ratio of affinity towards delta to kappa opioid receptor; type: protein assay
[9] = target: Opioid receptors; mu & kappa (UniProt P41145+P35372); experiment: Ratio of affinity towards mu and kappa opioid receptors; type: protein assay
Cavia porcellus = species on record: Cavia porcellus; experiment: as §2

Opioid receptors; mu & kappa, sequence (P35372 whole entry, looked up): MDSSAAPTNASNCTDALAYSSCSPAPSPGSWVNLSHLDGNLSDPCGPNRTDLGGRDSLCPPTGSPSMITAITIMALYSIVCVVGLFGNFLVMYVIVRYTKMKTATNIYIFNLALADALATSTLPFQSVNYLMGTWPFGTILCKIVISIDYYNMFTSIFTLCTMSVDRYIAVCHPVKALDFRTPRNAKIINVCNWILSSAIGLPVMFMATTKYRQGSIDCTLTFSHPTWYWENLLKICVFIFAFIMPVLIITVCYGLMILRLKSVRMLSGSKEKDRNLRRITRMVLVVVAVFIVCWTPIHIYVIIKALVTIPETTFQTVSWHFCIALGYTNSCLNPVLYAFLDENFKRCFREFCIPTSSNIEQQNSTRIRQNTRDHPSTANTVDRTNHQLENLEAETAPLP
Opioid receptors; mu & kappa, sequence (P41145 whole entry, looked up): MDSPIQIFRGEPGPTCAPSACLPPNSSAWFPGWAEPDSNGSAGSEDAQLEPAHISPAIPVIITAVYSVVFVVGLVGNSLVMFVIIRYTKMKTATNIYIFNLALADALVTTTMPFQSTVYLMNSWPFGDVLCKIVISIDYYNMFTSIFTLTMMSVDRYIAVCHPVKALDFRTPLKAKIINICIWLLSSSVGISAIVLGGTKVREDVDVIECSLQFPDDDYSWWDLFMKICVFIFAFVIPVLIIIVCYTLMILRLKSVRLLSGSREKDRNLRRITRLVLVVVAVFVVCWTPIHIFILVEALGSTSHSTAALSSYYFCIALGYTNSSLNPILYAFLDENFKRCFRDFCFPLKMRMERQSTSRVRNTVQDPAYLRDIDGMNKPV
T1 sequence (P33535 whole entry): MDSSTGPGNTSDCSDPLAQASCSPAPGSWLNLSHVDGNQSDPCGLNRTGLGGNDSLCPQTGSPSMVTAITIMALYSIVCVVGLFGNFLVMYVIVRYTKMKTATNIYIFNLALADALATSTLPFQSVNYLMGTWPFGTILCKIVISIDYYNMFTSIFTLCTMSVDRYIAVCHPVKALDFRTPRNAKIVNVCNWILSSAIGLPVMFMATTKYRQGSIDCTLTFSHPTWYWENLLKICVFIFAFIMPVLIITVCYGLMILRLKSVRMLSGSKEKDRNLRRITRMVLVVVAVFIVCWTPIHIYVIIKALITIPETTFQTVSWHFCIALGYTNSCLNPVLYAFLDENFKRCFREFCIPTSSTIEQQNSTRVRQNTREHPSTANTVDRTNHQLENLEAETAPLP
T2 sequence (P33533 whole entry): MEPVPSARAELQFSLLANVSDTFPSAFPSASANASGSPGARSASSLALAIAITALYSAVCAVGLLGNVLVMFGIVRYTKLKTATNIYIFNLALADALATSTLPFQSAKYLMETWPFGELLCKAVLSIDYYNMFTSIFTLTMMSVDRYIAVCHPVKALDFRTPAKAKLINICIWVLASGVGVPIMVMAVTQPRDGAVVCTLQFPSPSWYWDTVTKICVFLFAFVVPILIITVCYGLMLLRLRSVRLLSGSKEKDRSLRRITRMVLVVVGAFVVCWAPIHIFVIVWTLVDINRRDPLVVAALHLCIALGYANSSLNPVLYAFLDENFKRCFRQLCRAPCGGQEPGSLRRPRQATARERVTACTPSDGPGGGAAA
Kappa-type opioid receptor, sequence (P41144 whole entry): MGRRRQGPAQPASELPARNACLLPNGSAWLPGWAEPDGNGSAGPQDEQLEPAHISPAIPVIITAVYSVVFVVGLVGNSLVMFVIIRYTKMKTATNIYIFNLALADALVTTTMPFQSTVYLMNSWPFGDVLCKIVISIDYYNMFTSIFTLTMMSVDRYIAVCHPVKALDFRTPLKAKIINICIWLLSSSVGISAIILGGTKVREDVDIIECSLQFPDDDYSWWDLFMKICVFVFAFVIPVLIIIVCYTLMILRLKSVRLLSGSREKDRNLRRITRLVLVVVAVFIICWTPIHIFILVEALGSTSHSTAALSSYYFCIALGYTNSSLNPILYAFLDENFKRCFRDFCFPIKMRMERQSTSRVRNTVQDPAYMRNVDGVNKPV
Opioid receptors; delta & kappa (Homo sapiens), sequence (P41143 whole entry, looked up): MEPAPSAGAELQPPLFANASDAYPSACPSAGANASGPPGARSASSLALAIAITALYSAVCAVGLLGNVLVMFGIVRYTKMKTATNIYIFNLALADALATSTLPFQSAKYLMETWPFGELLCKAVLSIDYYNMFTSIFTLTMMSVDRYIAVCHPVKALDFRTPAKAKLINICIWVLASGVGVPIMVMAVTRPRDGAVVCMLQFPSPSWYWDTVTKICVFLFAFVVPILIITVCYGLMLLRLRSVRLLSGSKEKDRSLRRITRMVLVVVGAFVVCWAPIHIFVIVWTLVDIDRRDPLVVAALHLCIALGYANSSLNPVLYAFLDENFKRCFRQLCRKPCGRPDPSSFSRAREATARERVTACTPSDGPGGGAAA
Opioid receptors; delta & kappa (Homo sapiens), sequence (P41145 whole entry, looked up): as the sequence (P41145 whole entry, looked up) above

CCCCC(=N)NCCCCCNC(=O)C(CC(C)C)NC(=O)CNC(=O)[C@]1(c2ccccc2)CC1CN1CC[C@@]2(C)c3cc(O)ccc3CC1C2C (some centres not stated)
ED50 (Mus musculus [1]): 0.88 mg/kg
ED50 (Mus musculus [2]): 9.2 mg/kg
Ki [3]: 6.7 nM
Ki (Mu-type opioid receptor [4]): 2530 nM
Ki [5]: 2750 nM

CCCCC(=N)NCCCCCCNC(=O)C(CC(C)C)NC(=O)CNC(=O)[C@]1(c2ccccc2)CC1CN1CC[C@@]2(C)c3cc(O)ccc3CC1C2C (some centres not stated)
ED50 (Mus musculus [1]): 1.1 mg/kg
ED50 (Mus musculus [2]): 11.9 mg/kg
Ki [3]: 5.3 nM
Ki (Mu-type opioid receptor [4]): 2150 nM
Ki [5]: 2230 nM

COC(=O)[C@]1(c2ccccc2)C[C@@H]1CN1CC[C@@]2(C)c3cc(O)ccc3CC1[C@@H]2C
Ki (Mu-type opioid receptor [6]): > 25000 nM
Ki [7]: > 25000 nM

CC(C)CC(NC(=O)[C@]1(c2ccccc2)CC1CN1CC[C@@]2(C)c3cc(O)ccc3CC1C2C)C(=O)NCCCCCCN (some centres not stated)
Ki [3]: 242 nM
Ki (Mu-type opioid receptor [4]): 3080 nM
Ki [5]: 3420 nM
Ratio [8]: 14.1
Selectivity ratio [9]: 12.7

CC(C)CC(NC(=O)CNC(=O)[C@]1(c2ccccc2)CC1CN1CC[C@@]2(C)c3cc(O)ccc3CC1C2C)C(=O)NCCCCN=C(N)N (some centres not stated)
Ki [3]: 67.2 nM
Ki (Mu-type opioid receptor [4]): 6160 nM
Ki [5]: 3500 nM
Selectivity ratio (Cavia porcellus): 52.1
Selectivity ratio [9]: 91.7

CCCCC(=N)NCCCNC(=O)C(CC(C)C)NC(=O)CNC(=O)[C@]1(c2ccccc2)CC1CN1CC[C@@]2(C)c3cc(O)ccc3CC1C2C (some centres not stated)
Ki [3]: 18 nM
Ki (Mu-type opioid receptor [4]): 3460 nM
Ki [5]: 4950 nM
Selectivity ratio (Cavia porcellus): 275
Selectivity ratio [9]: 192

CCCC(=N)NCCCCCCNC(=O)C(CC(C)C)NC(=O)CNC(=O)[C@]1(c2ccccc2)CC1CN1CC[C@@]2(C)c3cc(O)ccc3CC1C2C (some centres not stated)
Ki [3]: 15.4 nM
Ki (Mu-type opioid receptor [4]): 2270 nM
Ki [5]: 2430 nM
Selectivity ratio (Cavia porcellus): 158
Selectivity ratio [9]: 125
